Activity calls are given as the source filed them. The calls are words filed in the database; no cut-off is given here.
Tests used:
[1] = Stability in human plasma assessed as parent compound remaining at 2 uM incubated for 120 mins by RF-MS analysis; type: ADME, cell-free; details: read-out: Stability
CCRF-CEM [2] = assay: Cell cycle arrest in human CCRF-CEM cells assessed as accumulation of cells at sub G1 phase at IC50 measured after 24 hrs by propidium iodide staining based flow cytometry analysis (Rvb= 2.77%); type: functional
CCRF-CEM [3] = assay: Cell cycle arrest in human CCRF-CEM cells assessed as accumulation of cells at G2/M phase at IC50 measured after 24 hrs by propidium iodide staining based flow cytometry analysis (Rvb= 21.62%); type: functional
CCRF-CEM [4] = assay: Induction of cell cycle arrest in human CCRF-CEM cells assessed as downregulation of cyclin D1 protein expression at 5 times IC50 measured after 24 hrs by western blot analysis; type: functional, cell-based
In short: (§1)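 Protein (15 µg/lane) was resolved by 10% SDS-PAGE and transferred to nitrocellulose. Blocked in 5% milk/TBST, then probed overnight at 4 °C with primary antibodies (1:1000) and HRP secondaries. Detected by ECL, with β-actin as loading control.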

[5] = Apparent permeability of the compound in dog MDCK-MDR1 cells at pH 7.4 at 10 micromol/L measured after 1 hr by RF-MS analysis; type: ADME, cell-based, Canis lupus familiaris; details: MDCK-MDR1, pH 7.4, dose 10 µmol/L
In short: (§2)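 Caco-2 and MDCK-MDR1 cells grown on polyester Transwell filters (0.4 and 1 µm pores) in DMEM pH 7.4 with 10% FBS; monolayer integrity checked by Lucifer Yellow rejection. Cells washed and pre-equilibrated 1 h in HBSS pH 7.4, then dosed with compound in HBSS pH 7.4. Incubation was 1 h for MDCK and 2 h for Caco-2. Samples lyophilized and quantified by RapidFire MS/MS with internal standard. Duplicates. Papp = (dQ/dt)/(C0·A).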

CCRF-CEM [6] = assay: Induction of apoptosis in human CCRF-CEM cells assessed as late apoptotic cells at IC50 measured after 24 hrs by Annexin V-FITC/PI staining based flow cytometry analysis (Rvb= 1.4%); type: functional
HCT-116 = assay: Cytotoxicity against human HCT-116 cells assessed as reduction in cell viability measured after 72 hrs by MTS assay; type: functional, cell-based; details: HCT-116, 72 h
CCRF-CEM [7] = assay: Inhibition of RNA synthesis in human CCRF-CEM cells at 5 times IC50 by […] incorporation assay (Rvb= 36.54%); type: functional; parameters: scale not given: the % may be the effect or the level left
[8] = Microsomal stability in human liver microsomes assessed as parent compound remaining at 2 uM in the presence of NADPH measured after 30 mins by RF-MS analysis; type: ADME, Microsome; details: read-out: Stability
In short: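 Human liver microsomes incubated with compound in the presence of NADPH cofactor to assess phase I oxidation. Intrinsic clearance was derived from the decline of the parent compound.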

CCRF-CEM [9] = assay: Cell cycle arrest in human CCRF-CEM cells assessed as accumulation of cells at G0/G1 phase at IC50 measured after 24 hrs by propidium iodide staining based flow cytometry analysis (Rvb= 40.20%); type: functional
A549 = assay: Cytotoxicity against human A549 cells assessed as reduction in cell viability measured after 72 hrs by MTS assay; type: functional, cell-based; details: A549, 72 h
CCRF-CEM [10] = assay: Cell cycle arrest in human CCRF-CEM cells assessed as accumulation of cells at G0/G1 phase at 5 times IC50 measured after 24 hrs by propidium iodide staining based flow cytometry analysis (Rvb= 40.20%); type: functional
CCRF-CEM [11] = assay: Induction of mitotic arrest in human CCRF-CEM cells assessed as phosphorylation of histone H3 at Ser10 at 5 times IC50 measured after 24 hrs by propidium iodide staining based flow cytometry analysis (Rvb= 1.72%); type: functional
[12] = Cytotoxicity against human HCT116 p53-null cells assessed as reduction in cell viability measured after 72 hrs by MTS assay; type: functional, cell-based
CCRF-CEM [13] = assay: Induction of cell cycle arrest in human CCRF-CEM cells assessed as upregulation of p21 protein expression at 5 times IC50 measured after 24 hrs by western blot analysis; type: functional, cell-based; in short: as §1
[14] = Fraction bound in human plasma at 10 uM measured after 4 hrs by RF-MS based rapid equilibrium dialysis method
CCRF-CEM [15] = assay: Induction of apoptosis in human CCRF-CEM cells assessed as live cells at IC50 measured after 24 hrs by Annexin V-FITC/PI staining based flow cytometry analysis (Rvb= 96.7%); type: functional
[16] = Apparent permeability of the compound in dog MDCK-MDR1 cells assessed as recovery rate at pH 7.4 at 10 micromol/L measured after 1 hr by RF-MS analysis; type: ADME, cell-based, Canis lupus familiaris; details: MDCK-MDR1, pH 7.4, dose 10 µmol/L, read-out: Activity
[17] = Apparent permeability of the compound in human Caco2 cells at pH 7.4 at 10 micromol/L measured after 2 hrs by RF-MS analysis; type: ADME, cell-based; details: Caco-2, pH 7.4, dose 10 µmol/L; in short: as §2
CCRF-CEM [18] = assay: Induction of apoptosis in human CCRF-CEM cells assessed as upregulation of BAX expression at 5 times IC50 measured after 24 hrs by western blot analysis relative to control; type: functional; in short: as §1
CCRF-CEM [19] = assay: Induction of apoptosis in human CCRF-CEM cells assessed as downregulation of Bcl2 expression at 5 times IC50 measured after 24 hrs by western blot analysis; type: functional, cell-based; in short: as §1
CCRF-CEM [20] = assay: Induction of apoptosis in human CCRF-CEM cells assessed as dead cells at 5 times IC50 measured after 24 hrs by Annexin V-FITC/PI staining based flow cytometry analysis (Rvb= 0.3%); type: functional
In short: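 They were washed in ice-cold PBS and incubated with Annexin V-FITC plus PI for 20 min at room temperature in the dark. Cells were then pelleted and resuspended in binding buffer (10 mmol/L HEPES/NaOH pH 7.4, 140 mmol/L NaCl, 2.5 mmol/L CaCl2). Read on a FACSAria II, ≥10,000 cells per sample.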

**Q.** What does the source list for `C=C(/C=C/c1cccc(Cl)c1)[C@@H]1CC[C@]2(C(=O)O)CC[C@]3(C)[C@H](CC[C@@H]4[C@@]5(C)CC[C@H](O)C(C)(C)[C@@H]5CC[C@]43C)[C@@H]12`?
**A.** remaining at 2 h, 2 µM [1]: 77.7%; Activity (CCRF-CEM [2]): 5.66%; Activity (CCRF-CEM [3]): 14.39%; Activity (CCRF-CEM [4]): Active; Papp at 1 h, 10 µM [5]: 22.4 ×10⁻⁶ cm/s; Activity (CCRF-CEM [6]): 4.6%; IC50 (HCT-116): 16.4 µM; Activity (CCRF-CEM [7]): 11.37%; remaining at 0.5 h, 2 µM [8]: 92.4%; Activity (CCRF-CEM [9]): 42.87%; IC50 (A549): 29.2 µM; Activity (CCRF-CEM [10]): 49.79%; Activity (CCRF-CEM [11]): 1.52%; IC50 [12]: 15.2 µM; Activity (CCRF-CEM [13]): Active; PPB (% bound) at 4 h, 10 µM [14]: 79%; Activity (CCRF-CEM [15]): 91.9%; recovery at 1 h, 10 µM [16]: 104%; Papp at 2 h, 10 µM [17]: 17.5 ×10⁻⁶ cm/s

**Q.** With `C=C(/C=C/c1ccc([N+](=O)[O-])cc1)[C@@H]1CC[C@]2(C(=O)O)CC[C@]3(C)[C@H](CC[C@@H]4[C@@]5(C)CC[C@H](O)C(C)(C)[C@@H]5CC[C@]43C)[C@@H]12` as the compound, how does the remaining at 2 h, 2 µM [1] read?
**A.** The remaining at 2 h, 2 µM was 71.5%.

**Q.** And the Activity (CCRF-CEM [18])?
**A.** Its Activity is 20%.

**Q.** What about the Activity (CCRF-CEM [2]) of the same compound?
**A.** Its Activity is 6.54%.

**Q.** And the Activity (CCRF-CEM [3])?
**A.** Its Activity is 23.16%.

**Q.** What about the Activity (CCRF-CEM [4]) of the same compound?
**A.** The Activity was “Active”.

**Q.** And the Papp at 1 h, 10 µM [5]?
**A.** The Papp at 1 h, 10 µM was 0.43 ×10⁻⁶ cm/s.

**Q.** And the Activity (CCRF-CEM [6])?
**A.** The Activity was 4.9%.

**Q.** And the IC50 (HCT-116)?
**A.** The IC50 was 18.6 µM.

**Q.** What about the Activity (CCRF-CEM [7]) of the same compound?
**A.** Its Activity is 4.07%.

**Q.** What about the remaining at 0.5 h, 2 µM [8] of the same compound?
**A.** Its remaining at 0.5 h, 2 µM is 78.5%.

**Q.** And the Activity (CCRF-CEM [9])?
**A.** Its Activity is 48.4%.

**Q.** What about the Activity (CCRF-CEM [19]) of the same compound?
**A.** Its Activity is “Active”.

**Q.** What about the IC50 (A549) of the same compound?
**A.** Its IC50 is 14.3 µM.

**Q.** And the Activity (CCRF-CEM [10])?
**A.** The Activity was 29.57%.

**Q.** And the Activity (CCRF-CEM [11])?
**A.** The Activity was 0.93%.

**Q.** What about the Activity (CCRF-CEM [20]) of the same compound?
**A.** The Activity was 1.9%.

**Q.** And the IC50 [12]?
**A.** Its IC50 is 15.7 µM.

**Q.** What about the Activity (CCRF-CEM [13]) of the same compound?
**A.** The Activity was “Active”.

**Q.** What about the PPB (% bound) at 4 h, 10 µM [14] of the same compound?
**A.** Its PPB (% bound) at 4 h, 10 µM is 68.1%.

**Q.** And the Activity (CCRF-CEM [15])?
**A.** The Activity was 90.9%.

**Q.** What about the recovery at 1 h, 10 µM [16] of the same compound?
**A.** The recovery at 1 h, 10 µM was 56.7%.

**Q.** What about the Papp at 2 h, 10 µM [17] of the same compound?
**A.** The Papp at 2 h, 10 µM was 0.96 ×10⁻⁶ cm/s.
